Hits are enriched below; roughly 5.1% of the tested compounds scored in any of these assays.
STAT1 blocker – STAT1 signaling inhibition; NIH 3T3 STAT1-luciferase reporter, IFN-gamma, luminescence; AID 920; inhibition, % at 5.5 µM; actives 0.35% (n = 200,000);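 active = inhibition above a set limit, the mean inhibition across all tested compounds plus 3 SD, cut at about 34% in these data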
STAT1 activator – increases IFN-gamma driven STAT1 reporter signal | NIH 3T3 STAT1-luciferase reporter, luminescence; 100% = IFN-gamma alone, no compound | activation (% of control), % at 5.5 µM | actives 2.6% (n = 200,000);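 active = activation above the screen-wide mean activation plus 3 SD, cut at about 130% in these data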
NF-kB expr up – compounds increasing NF-kB expression in human neuronal cells; NF-kB reporter expression; active compounds read high; fold change at 12.5 µM; actives 1.6% (n = 190,000); in the data active = fold change above about 3.3
STAT3 blocker – reduces IL-6 driven STAT3 reporter signal; inhibition, % at 5.5 µM; U3A cells, IL-6 STAT3-luciferase reporter, luminescence; host cell line lacks STAT1; actives 0.89% (n = 190,000);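 active = inhibition above the mean inhibition across all screened compounds plus 3 SD, cut at about 44% in these data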
STAT3 act – increases IL-6 driven STAT3 reporter signal. U3A cells, IL-6 STAT3-luciferase reporter, luminescence; 100% = signal with IL-6 EC80 alone. activation (% of control), % at 5.6 µM. actives 0.91% (n = 190,000). AID 871;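 active = activation above the screen-wide mean of compound activation plus 3 SD, cut at about 130% in these data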
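Detection: reporter luminescence signal / Assay system: STAT1-lacking human U3A cells, STAT3 luciferase reporter / Incubation: compound pre-incubation 1 h before IL-6, then 6 h stimulation at 37 °C / Control set: IL-6-only high control / Read-out: % activation relative to IL-6 control / Probe or stimulus: Interleukin-6, 33 ng/mL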
APP 5'UTR act – APP 5'UTR luciferase reporter activation. activation, % at 2 µM. SH-SY5Y APP 5'UTR luciferase reporter, luminescence; zero percent = DMSO vehicle wells. AID 1276. actives 1% (n = 190,000);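 active = activation above a set limit, based on mean plus 3 SD of controls, cut at about 140% in these data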
Each line names hits and unclear results; the compound was inactive in the other large screens.

O=C(OCC(=O)c1ccc[nH]1)c1ccccc1	STAT1 activator 137.9
CCN(CC)C(=O)c1sc2nc(-c3ccc(OC)cc3)cn2c1C	STAT1 activator 143
COc1ccc(N2CCN(c3oc(Cc4ccccc4)nc3C#N)CC2)cc1	none
O=C(c1ccc(S(=O)(=O)Nc2ccc(F)cc2)cc1)N1CCN(c2ccccn2)CC1	none
COc1ccc(C(C(=O)NC2CCCC2)N(CC2CCCO2)C(=O)Cc2cccs2)cc1OC (centres undefined)	none
C[C@@H](O)C1NC(=O)[C@H](CCCCN)NC(=O)c2cc([N+](=O)[O-])cc(F)c2NCCCC[C@@H](C(N)=O)NC1=O (some centres undefined)	none
O=C(CSc1nc(-c2ccco2)cc(C(F)(F)F)n1)N1CCSCC1	none
C/C(=N\NC(=O)c1cc(C)[nH]n1)c1cccs1	none
Clc1ccc(-c2cc(COc3ccccc3)on2)cc1	STAT1 activator 132.5
COc1ccc(NC(=O)/C=C/c2ccco2)cn1	none
CC(C)NC(=O)c1cc2c(s1)CCCC2	none
CNC(=S)NNc1ccccc1[N+](=O)[O-]	none
COC(c1ccccc1)c1nnc(CCC(=O)N(C)Cc2cccc(-n3cccn3)c2)o1 (centres undefined)	STAT1 activator 131.3
COc1ccc2nc(NC3=NCCC3)sc2c1	STAT1 activator 136.1
COc1ccc(N=CC2=C(O)c3ccccc3C2=O)c(OC)c1	STAT1 blocker 73.6, STAT3 blocker 98.8, APP 5'UTR act 176.5
CCCCC(=O)Nc1ncc([N+](=O)[O-])s1	none
O=C(/C=C/c1ccccc1)C1C(=O)c2ccccc2C1=O	none
CCCN1CCN(S(=O)(=O)c2ccc(OC)c(Br)c2)CC1	none
CC(=O)N1CCc2cc(Br)cc(S(=O)(=O)N3CCCCCC3)c21	none
COCCN(C(=O)c1ccccc1OC)c1nnc(C)s1	STAT3 act 133.7
CCOCC(=O)Nc1nc2ccc(C)cc2s1	NF-kB expr up 3.44
CCOC(=O)c1ccc(NC2=CC(=O)CC(c3ccco3)C2)cc1 (centres undefined)	none
CC(=O)c1ccc(NC(=O)Nc2ccccc2)cc1	NF-kB expr up 3.6, APP 5'UTR act 138.4
O=C(NCc1ccco1)C1CC(=O)N(c2ccc(F)cc2)C1 (centres undefined)	none
CN(C)Cc1nc2ccccc2c(=O)n1CC#N	none
COc1ccc(OCCOC(=O)c2[nH]c(C)c(C(C)=O)c2C)cc1	NF-kB expr up 5.8
O=C(OCc1nnc(-c2ccc(Cl)cc2)o1)C12CC3CC(CC(O)(C3)C1)C2	STAT1 activator 138
COc1ccccc1NC(=O)COC(=O)/C=C/c1ccc2c(c1)OCO2	none
C=CCN1C(=O)C(O)(CC(=O)c2ccccc2)c2ccccc21 (centres undefined)	none
CNC(=S)N/N=C/c1cn(Cc2c(F)cccc2Cl)c2ccccc12	none
CCCCCC(=O)Nc1ccc(N2CCN(S(C)(=O)=O)CC2)cc1	none
COc1ccc2cc(CN(CC3CCCO3)C(=O)Nc3ccccc3)c(=O)[nH]c2c1 (centres undefined)	none
c1ccc(Cn2c(SCc3nc4ccccc4s3)nnc2-c2ccco2)cc1	none
O=C(c1ccccc1)c1cc(-c2ccccc2)on1	APP 5'UTR act 184
CCCc1cc(C(=O)Nc2ccccc2C(=O)OC)no1	none
O=C(CC(C(=O)O)c1c[nH]c2ccccc12)c1ccccc1 (centres undefined)	STAT3 act 136
O=c1c2ccccc2nc2ccc(NCc3cccs3)nn12	NF-kB expr up 3.42
COc1ccccc1OCC(=O)NCCC1=CCCCC1	none
C/C(=N\Nc1ccccn1)c1ccc(C#N)cc1	none
Cc1csc2ncc(C(=O)NCc3ccccc3Cl)c(=O)n12	none
COc1cc(N)c(Cl)cc1NC(=O)c1ccccc1	none
CCOC(=O)c1ccc(NC(=O)CC2OCCN(CC)C2=O)cc1 (centres undefined)	none
O=C(c1ccc(Br)o1)N1CCc2ccccc21	STAT1 activator 147.5, NF-kB expr up 4.32
O=C(CSc1nnnn1-c1ccccc1)Nc1nsc(-c2ccccc2)n1	NF-kB expr up 7.91
O=C(OCc1ccccc1)c1ccc2c(c1)-c1ccccc1C2=O	none
CN=c1scc(-c2ccccc2F)n1/N=C/c1ccc[nH]1	STAT1 blocker 96.7, STAT3 blocker 110.3
CC(=O)c1cnc2cc(-c3ccc(C)cc3)nn2c1C	STAT1 activator 137.2, NF-kB expr up 6.59
O=C(Nc1nccs1)c1cc2c(s1)-c1ccccc1OC2	STAT1 activator 146.3
COc1cccc(NC(=O)COC(=O)CCCc2c[nH]c3ccccc23)c1	none
O=C(CCc1nnc(-c2ccc3c(c2)OCO3)o1)N1CCC(c2ccc(F)cc2)C1 (centres undefined)	STAT1 activator 134.3
COc1ccc2c(c1)[nH]c(=O)c1sc3ccccc3c12	STAT3 act 174.1
COc1ccc(-c2noc(-c3ccc(Cl)cc3[N+](=O)[O-])n2)cc1OC	none
CCCc1nc2ccc(NC(C)=O)cc2c(=O)n1Cc1ccc(Cl)cc1	STAT1 activator 143, NF-kB expr up 3.7
O=c1c2cc3ccccc3n2cnn1Cc1ccccc1F	none
O=C(Nc1ccc(-c2cn3ccsc3n2)cc1)C1CCCC1	NF-kB expr up 4
CC(C)NCC(O)COC1C2CC3CC(C2)CC1C3 (centres undefined)	none
CC(=O)NCCOc1ccc2oc3ccccc3c2c1	STAT1 activator 130
CCOc1ccc(N2Cc3ccccc3C2)cc1	STAT1 activator 141 (no result: NF-kB expr up)
COc1ccc(/C=C/C(=O)N2CCCc3ccccc32)cc1	none
Cn1c(C(=O)N2CCCC(C(=O)NCc3ccc4c(c3)OCO4)C2)cc2sccc21 (centres undefined)	none
O=c1/c(=C/c2ccc(O)cc2)sc2n1CCCN=2	STAT1 activator 139.3
Cc1ccc(C(=O)Oc2oc(-c3ccccc3)nc2C=Nc2ccc(N(C)C)cc2)cc1	STAT1 activator 149.0, APP 5'UTR act 145.9
O=C1CC(c2ccco2)Sc2nc3ccccc3n21 (centres undefined)	none
Nc1ncc(Br)cc1N=Cc1ccccc1	STAT1 activator 149, NF-kB expr up 4.7
COc1ccccc1C(=O)Nc1nnc(C)s1	none
CC(C)c1ccc(OCc2cccc(C(=O)N/N=C/c3cccnc3)c2)cc1	STAT1 blocker 36.1, STAT3 blocker 56.8
N#Cc1c(NCCO)nc(NCc2ccccc2)c2c1CCN(Cc1ccccc1)C2	NF-kB expr up 5.8
Cc1ccc(/C=C/c2nnc(-c3ccc(C)cc3)o2)cc1	none
Cc1ccc2sc3ccc(NC(=O)c4ccccc4Cl)cc3c(=O)c2c1	none
